# Bioassay records: PubChem BioAssay, several laboratories
# Yeast lifespan up: extends the lifespan of yeast; 130,000 tested, 0.68% active; AID 775; inhibition of the nicotinamide effect, % at 10 µM; S. cerevisiae growth with nicotinamide, OD615; deaD strain in restrictive glucose medium;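 active = inhibition above a set limit, placed 3 SD over the median of all compounds, cut at about 26% in these data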;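 also: 0% = nicotinamide-treated wells and 100% = cells grown without nicotinamide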
#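 Assay system: DeaD-strain S. cerevisiae. Medium: CSMM-D glucose medium, restrictive. Reagent: nicotinamide, 1.5 mM, co-present with compound. Compound: 10 µM single point, 0.25% DMSO. Schedule: culture preincubation 4 h, compound exposure 48 h, both 30 °C. Detection: absorbance at 615 nm.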
# BB579 growth dn: reduces growth of yeast BB579 in restrictive medium | 140,000 tested, 0.51% active | inhibition, % at 10 µM | S. cerevisiae BB579 growth, OD615, 48 h;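 active = inhibition above a set limit, 3 SD over the mean compound inhibition, cut at about 44% in these data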
#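 Test system: S. cerevisiae DeaD strain BB579 yeast; Medium: restrictive CSMM-D medium; Compound: one dose, 10 µM compound with 0.25% DMSO; Incubation: 4 h cell preincubation, 48 h compound exposure, 30 °C humidified; Signal: OD at 615 nm; Benchmarks: amphotericin B at 10 µg/mL as positive control.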
# RAM network inh: yeast RAM network inhibition; S. cerevisiae dse1pr::URA3 reporter, 5-FOA growth OD615, 2 d; analog-sensitive cbk1-as2 kinase mutant strain; inhibition, % at 50 µM; 190,000 tested, 1.8% active; AID 868;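 active = inhibition above a set limit, 3 SD over mean compound inhibition, cut at about 8.4% in these data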;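 also: 0% = DMSO-only wells with no growth and 100% = 10 µM 1-NA-PP1 full growth; inhibition rescues growth on 5-FOA so higher OD means more RAM inhibition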
# Insulin prom inh: TRM-6 insulin promoter activity inhibition. TRM-6 cells, insulin promoter-eGFP reporter, imaging; reporter expression induced with tamoxifen. inhibition, % at 2 µM. 130,000 tested, 0.9% active;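 active = inhibition above the mean plus 3 SD, with well images judged a real hit on visual review, cut at about 60% in these data, passing the limit was not always enough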
# Ins promoter up: MIN6 insulin promoter up-regulation; AID 1625; MIN6 insulin promoter-GFP reporter, high-content imaging; stronger effect = higher value; z-score at 5 µM; 190,000 tested, 0.3% active;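 active = z-score above 3 at 5 µM with at least 500 cells counted in the well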
# * = called active by the depositor; . = no result shown. Sampled rows, rich in hits. Any-hit rate of the full collection: about 3.1%.
SMILES,Yeast lifespan up,BB579 growth dn,RAM network inh,Insulin prom inh,Ins promoter up
O=C(N/N=C/c1ccc(O)cc1)c1cc(C23CC4CC(CC(C4)C2)C3)[nH]n1,.,.,.,.,-0.21
O=C(Nc1cccc(F)c1)c1c(O)c2cccc3c2n(c1=O)CCC3,.,.,1.5,-7.3,-0.1
COc1cccc(OC)c1OCCN(C)C,-9.5,4.1,2.0,70.0*,3.98*
c1ccc(NCc2nc3ccccc3n2CCOc2ccccc2)cc1,40.8*,-23.0,-0.7,5.9,-0.01
O=C(NCCn1cc(SCc2ccc(F)cc2)c2ccccc21)c1c(F)cccc1F,0.7,17.5,5.0,-109.8,0.01
O=C1N/C(=N/Nc2ccccc2)S/C1=C\c1ccccc1,3.1,-45.5,0.9,.,3.19*
Cc1nc(NCCc2ccccc2)c2oc3ccccc3c2n1,-17.1,-76.0,2.6,68.8*,-2.37
CC(C)(C)C(=O)Nc1ccc(S(=O)(=O)c2ccc(NC(=O)C(C)(C)C)cc2)cc1,-5.9,-2.2,3.0,75.0*,0.37
CC(C)Sc1nc2ccccc2n1CC(=O)NCc1ccc2c(c1)OCO2,-16.1,-30.6,2.2,91.4*,0.08
CCN(CC)c1cc2nc(C)n(Cc3ccccc3)c(=O)c2cc1NC(=O)C1CC1,.,-9.4,-1.2,84.6*,-0.81
COc1ccc(/C=C(\C#N)C(=O)OCC(=O)Nc2ccc(C(C)(C)C)cc2)cc1,10.6,-42.9,5.7,.,.
CC(C)(Nc1ccccc1)C(=O)c1ccccc1,5.9,8.1,0.4,30.0,-0.16
COc1ccc(NC(=O)COC(=O)C2CCN(S(=O)(=O)c3cccs3)CC2)cc1,.,.,0.1,31.2,0.65
N#Cc1c(N)n(CCOC(=O)c2cccc(Br)c2)c2nc3ccccc3nc12,-17.4,-60.8,4.9,7.1,-0.12
CC(C)NS(=O)(=O)c1ccc(OCC(=O)Nc2ccccc2F)cc1,-0.5,-31.9,2.0,43.8,-0.07
Cc1[nH]n(-c2ccccc2)c(=O)c1C(C[N+](=O)[O-])c1ccc(Cl)cc1 (configuration not stated),17.9,-21.5,0.0,25.0,0.41
COCCCNC(=O)c1c(N)n(/N=C/c2cccs2)c2nc3ccccc3nc12,-11.9,-47.6,8.7*,0.0,-2.77
CCOC(=O)Cc1csc(NC(=O)CC)n1,-6.5,-33.4,-0.5,.,-0.24
CCOC(=O)CN(C(=O)CSc1nnc(-c2cccc(OC)c2)o1)c1ccc(F)cc1,3.9,-19.4,6.0,.,.
N/C(=N\NC(=O)c1ccccc1Cl)c1cc2ccccc2oc1=O,.,.,2.0,-16.7,1.61
CCOC(=O)CSC(=S)NC(=O)c1ccc(OC)cc1,39.8*,-48.7,-0.4,-18.2,0.07
CCOC(=O)c1ccccc1N1C(=O)CSC1=S,36.9*,-24.6,0.2,28.6,-1.78
CCOC(=O)c1c(C)oc2c1c(C(c1cccnc1)N1CCOCC1)c(O)c1ccccc12 (configuration not stated),40.4*,-16.3,-0.8,.,0.96
COc1ccccc1NC(=O)COC(=O)C12CC3CC(CC(Cl)(C3)C1)C2,.,.,11.4*,-10.5,0.71
O=C(CSc1nc2ccccc2s1)c1cc2ccccc2o1,-5.2,-23.3,9.4*,-85.7,0
SMILES,Yeast lifespan up,BB579 growth dn,RAM network inh,Insulin prom inh,Ins promoter up
Cc1nc2c3cc(F)ccc3n(Cc3ccc(F)cc3)c2s1,0.3,6.6,3.0,76.7*,0.35
O=C(NCc1ccccc1)c1cccc(COc2cc(Cl)ccc2Cl)c1,5.5,-46.1,7.7,.,-0.63
Cc1cccc(NC(=O)CN2C(=O)N/C(=C/c3cc(C)n(C)c3C)C2=O)c1,.,.,4.7,83.3*,-0.15
COc1ccc(-n2cccc2/C=C2\C(=N)N3N=C(C(C)C)SC3=NC2=O)cc1,.,.,11.1*,-25.0,-0.17
Cc1ccnc(SCC(=O)c2ccc(Br)cc2)c1C#N,-0.5,-32.0,1.2,61.1*,0.01
O=C(Nc1ccc2c(c1)OCCO2)C(=S)NCc1ccccc1,.,.,8.7*,16.7,0.51
O=c1cnn([C@@H]2O[C@H](CO)[C@@H](O)[C@H]2O)c(=O)[nH]1,11.8,44.3*,0.0,-28.6,.
COc1cc(NS(=O)(=O)c2ccc(NC(=O)/C=C/c3ccc([N+](=O)[O-])cc3)cc2)ncn1,.,.,6.0,26.7,0
COC(=O)C1=C(C)N(Cc2ccco2)C(=O)/C1=C\c1ccc([N+](=O)[O-])cc1,.,.,10.0*,.,-0.51
CCO/N=C/C1=C(O)C(C(=O)OC)C(C)(C)CC1=O (configuration not stated),.,.,1.4,21.1,0.31
CCOc1cc(NC(=S)NCc2ccco2)c(OCC)cc1NC(=O)C1CC1,0.0,-12.2,4.1,16.7,0.25
O=C(NCc1ccc2c(c1)OCO2)c1ccc(S(=O)(=O)N2CCOCC2)cc1,.,.,1.1,-33.3,-0.59
COc1ccccc1NS(=O)(=O)c1ccc(Cl)c(NC(=O)c2sc3cc(Cl)ccc3c2Cl)c1,.,.,9.0*,.,-1.24
CCn1c(=O)c2c(n3c(=S)[nH]nc13)-c1ccccc1CC21CCCCC1,.,.,4.0,.,-0.2
O=C(CSc1nnc(-c2ccccc2F)n1CCc1ccccc1)Nc1ccc2[nH]c(=O)[nH]c2c1,-1.7,-13.0,9.0*,-30.8,-0.06
CCCCCCn1nc(C(=O)Nc2nc3c(s2)CCCC3)c2ccccc2c1=O,2.8,-17.5,10.9*,.,-0.31
O=C(O)CCC(=O)N1CCC(n2nnc3cc(C(F)(F)F)ccc32)CC1,.,.,.,.,-1.6
COCc1cc(C)nc(SCC(=O)Oc2ccccc2)c1C#N,.,.,9.1*,.,0.1
Cc1ccc(NC(=O)CCl)c(C)c1,.,.,-0.6,.,3.51*
N/C(=N\c1nc2ccccc2o1)NC(=O)c1ccccc1Br,.,.,.,.,0.12
COC(=O)[C@@H]1C[C@H]1[C@@H](NC(=O)c1ccccc1)c1ccccc1,-2.0,-6.4,-0.3,-47.6,0.96
COc1ccc(O)c(-c2cc(C(F)(F)C(F)F)nc(-c3ccccc3)n2)c1,-0.9,-16.8,9.1*,-12.2,-0.24
CCCOc1ccc(N2C(=O)CC(N(CCc3ccc(OC)c(OC)c3)C(=O)c3ccccc3)C2=O)cc1 (configuration not stated),.,.,.,.,0.15
Cc1ccc(OCCn2c(CCCO)nc3ccccc32)cc1,-11.6,19.2,0.8,-17.9,2.1
CCCOC(=O)C(C)Sc1n[nH]c(=O)[nH]c1=O (configuration not stated),.,.,1.4,.,0
COc1ccc(C2NC(=O)c3sc4nc(C)c(C(C)=O)c(-c5ccc(Cl)cc5)c4c3N2)cc1 (configuration not stated),-12.6,-71.2,10.4*,.,-0.81
Nc1c(-c2cccc([N+](=O)[O-])c2)nc2ccccn12,-4.1,-50.8,1.9,68.8*,0.61
Cc1ccccc1/C=C1\CCCc2ccccc2C1=O,.,4.5,-1.2,5.3,0.31
CCn1ncc(Br)c1C(=O)Nc1ccccc1OC,.,.,-0.5,-12.5,-0.3
COc1ccccc1/C=C(/C(=O)OCC(=O)N(C)Cc1ccccc1)c1ccccc1,-2.1,-13.5,10.2*,.,.
